Screening results deposited in PubChem by Broad Institute.
A1 apoptosis 2 – A1 inhibition read as caspase activation; MEF A1-2A-BIM cells, caspase-Glo luminescence, 3 h; percent of clofoctol response, DMSO zero; caspase activation, % (no concentration beside the values); 24,000 tested, under 10 active; in the data active = caspase activation above about 5.9%
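system = A1-2A-BIM-expressing MEF cells | quantity = 2500 MEF cells/well | dosing = 50 nL compound per well, pinned | schedule = overnight cell settling, then 3 h compound exposure, 37 °C | signal = luminescence from DEVD-luciferin Caspase-Glo reagent, 1:1 in 50 mM HEPES, 1 h RT | read-out = Caspase-3/7 activation, seen as rise in luminescence signal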
T cruzi intra – blocks T. cruzi growth inside host cells; activity score (inhibition), % at 5.01 µM; intracellular Trypanosoma cruzi in host cells, plate reader; actives 4.9% (n = 22,000); in the data active = activity score above about 55%;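 note: parasites and compound incubated about four days before reading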
INS-1E ATP HTS – INS-1E beta cell protection from cytokine death. INS-1E cytokine-induced death, ATP luminescence, 48 h; normalised: neutral wells 0, positive control 100. protection from cytokine-induced ATP loss, % at 10 µM. actives 0.1% (n = 20,000);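 active = mean replicate protection from cytokine-induced ATP loss at least 50% and at least 75% of replicates each reaching 50%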
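Test system: INS-1E rat cells | Quantity: 8000 cells per well | Medium: Phenol-red-free RPMI with 5% fetal bovine serum | Reagent: Cytokine cocktail of IFN-γ, TNF-α and IL-1β | Doses: One compound concentration, pin transfer | Timing: 48 h co-treatment, 10 min post-lysis read | Technique: Luminescent ATP assay (CellTiter-Glo)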
Hits are given with their value; . = inactive; / = no result given. Only a selection was taken, and hits are over-represented in it overall.

SMILES	A1 apoptosis 2	T cruzi intra	INS-1E ATP HTS
C=CCOC(=O)[C@]12O[C@@]3(COC[C@H](c4ccccc4)N3C1=O)[C@H]1C(=O)N(c3ccccc3)C(=O)[C@H]12	.	/	/
C[C@H](CO)N1C[C@H](C)[C@@H](CN(C)Cc2ccc(-c3ccccc3)cc2)Oc2c(NC(=O)CCCCCC(=O)Nc3ccccc3N)cccc2C1=O	.	75.2	.
C[C@@H]1CCCCO[C@H](CN(C)C(=O)Nc2ccc(C(F)(F)F)cc2)[C@@H](C)CN([C@H](C)CO)C(=O)c2cc(NC(=O)Nc3ccc(F)cc3)ccc2O1	.	65	.
COC(=O)CCCCCCC(=O)N/N=C/c1cc(OC)ccc1O	.	.	.
C[C@@H]1CN([C@H](C)CO)C(=O)c2cccc(NC(=O)Nc3ccc(F)cc3)c2O[C@H]1CN(C)Cc1ccc(Cl)c(Cl)c1	/	.	.
O=C(O)CCCCCC(=O)N/N=C/c1cccc(Br)c1	.	.	.
C[C@H](CO)N1C[C@H](C)[C@H](CN(C)Cc2ccc(Oc3ccccc3)cc2)Oc2ccc(NC(=O)Nc3ccc(C(F)(F)F)cc3)cc2C1=O	/	63	/
Cc1noc(C)c1S(=O)(=O)Nc1ccc2c(c1)CC(=O)N([C@H](C)CO)C[C@H](C)[C@H](CN(C)Cc1ccc(Cl)c(Cl)c1)O2	.	.	.
O=C(N/N=C/c1cccnc1)c1ccccc1O	.	/	/
C[C@@H]1CN([C@@H](C)CO)C(=O)c2cccc(NC(=O)Nc3ccc(C(F)(F)F)cc3)c2O[C@H]1CN(C)C(=O)Nc1cccc2ccccc12	.	.	.
C[C@@H]1CCCCO[C@@H](CN(C)C(=O)Nc2ccc(C(F)(F)F)cc2)[C@@H](C)CN([C@H](C)CO)C(=O)c2cc(NC(=O)NC3CCCCC3)ccc2O1	.	76	.
C[C@H](CO)N1C[C@H](C)[C@H](CN(C)C(=O)Nc2cccc3ccccc23)Oc2ncc(C#Cc3cccc(F)c3)cc2C1=O	/	66	/
O=C(CCCCCCC(=O)Nc1ccccc1O)N/N=C/c1ccc[nH]1	.	.	.
CCCCCCC/C=N/NC(=O)CCCCCCC(=O)O	/	.	.
COc1ccc(C#Cc2ccc3c(c2)[C@]2(C(=O)N3)[C@H](C(=O)NC[C@H](O)c3ccccc3)[C@H]3C(=O)O[C@H](c4ccccc4)[C@H](c4ccccc4)N3[C@@H]2c2ccc(O)cc2)cc1	.	/	/
C[C@@H]1CN([C@H](C)CO)C(=O)Cc2cc(NC(=O)Nc3ccc(F)cc3)ccc2O[C@@H]1CN(C)Cc1ccc(Cl)c(Cl)c1	.	68.1	.
Cc1ccc(F)cc1S(=O)(=O)N[C@@H]1CCN(Cc2ccc(C(F)(F)F)cc2)C1	.	/	/
C[C@@H]1CN([C@H](C)CO)C(=O)Cc2cc(NS(=O)(=O)c3ccc(Cl)cc3)ccc2O[C@H]1CN(C)CC1CCCCC1	.	65.5	.
C[C@@H]1CN([C@@H](C)CO)C(=O)c2cccc(NC(=O)C3CC3)c2O[C@H]1CN(C)Cc1ccc(C(=O)Nc2ccccc2N)cc1	.	.	.
O=C(CCCCCCC(=O)Nc1ccccc1O)N/N=C/c1cccs1	.	.	.
C[C@H](CO)N1C[C@H](C)[C@H](CN(C)Cc2ccc(-c3ccccc3)cc2)Oc2c(NC(=O)c3ccncc3)cccc2C1=O	.	68	.
CCOc1cccc(/C=N/NC(=O)CCCCC(=O)NO)c1OCC	.	.	80.8
C[C@H](CO)N1C[C@H](C)[C@H](CN(C)Cc2ccc(-c3ccccc3)cc2)Oc2c(NC(=O)c3ccc(-c4nccs4)cc3)cccc2C1=O	.	.	.
C[C@H](CO)N1C[C@H](C)[C@@H](CN(C)Cc2ccc(Cl)c(Cl)c2)Oc2c(NC(=O)c3ccc(-c4nccs4)cc3)cccc2C1=O	.	62	.
C[C@@H]1CN([C@H](C)CO)C(=O)Cc2cc(NS(=O)(=O)c3cccs3)ccc2O[C@@H]1CN(C)S(=O)(=O)c1ccccc1	.	59	.
O=C(CCCCCC(=O)N/N=C/c1cccs1)NO	.	/	/
Cc1ccc(S(=O)(=O)Nc2ccc3c(c2)CC(=O)N([C@H](C)CO)C[C@@H](C)[C@@H](CN(C)CC2CCCCC2)O3)cc1	/	.	.
COc1ccc([Si](C)(C)[C@@H]2[C@@H](CCO)O[C@]3(C(=O)N(Cc4ccc(N5CCC5=O)cc4)c4ccccc43)[C@H]2C)cc1	.	/	/
C[C@@H]1CN([C@H](C)CO)C(=O)Cc2cc(NS(=O)(=O)c3cccs3)ccc2O[C@@H]1CN(C)S(=O)(=O)c1ccc(Cl)cc1	.	72	.
